Broadly, the EC50 is the concentration needed to bring the measured effect to its halfway point. Broadly, the IC50 is the point on the concentration scale where inhibition reaches its midpoint.

Results on six molecules are retold here after ChEMBL document CHEMBL3621139, “NO-Donor Dihydroartemisinin Derivatives as Multitarget Agents for the Treatment of Cerebral Malaria” (J Med Chem, 2015).

The source made the active and inactive calls.

Assay [1] concerns Aorta. The assay can be described thus: Vasodilatory activity in Wistar rat endothelium-denuded thoracic aorta assessed as reduction in phenylephrine-induced contraction in presence 1 uM sGC inhibitor ODQ. It counts as functional, tissue-based. Put shortly: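 Denuded aortic strips equilibrated 120 min, with ODQ 1 μM added to the bath 5 min before L-phenylephrine (1 μM) contraction. Cumulative vasodilator concentrations then added. EC50 is the mean ± SEM of at least three experiments, in a separate series.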

Assay [2] concerns Plasmodium berghei. The assay can be described thus: Antiplasmodial activity against Plasmodium berghei ANKA infected in C57BL/6 mouse assessed as reduction in paresitemia at 1.4 umol, ip qd for 5 days measured after 5 days by giemsa staining based microscpic analysis. It counts as functional, organism-based. Put shortly:
(§1)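 C57BL/6 mice infected with P. berghei ANKA and treated from day 5 of infection at 5–15% parasitemia, before neurological signs. Dosing 1.4 μmol ip once daily for 5 days; parasitemia checked every 24 h. Value given as % of pre-treatment parasitemia (set as 100%), read 24 h after the first dose or 24 h after the fifth.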

Assay [3] concerns Plasmodium berghei. Briefly: Antiplasmodial activity against Plasmodium berghei ANKA infected in C57BL/6 mouse assessed as reduction in paresitemia at 1.4 umol, ip qd for 5 days measured after 24 hrs by giemsa staining based microscpic analysis. It counts as functional. Put shortly:
as §1

Assay [4] concerns Aorta. The assay can be described thus: Vasodilatory activity in Wistar rat endothelium-denuded thoracic aorta assessed as reduction in phenylephrine-induced contraction. It counts as functional, tissue-based. The gist of the method: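 Endothelium-denuded aortic strips equilibrated 120 min, contracted with L-phenylephrine (1 μM), then given cumulative concentrations of vasodilator. EC50 is the mean ± SEM of at least three experiments.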

Assay [5] deals with Plasmodium berghei. Briefly: Antiplasmodial activity against Plasmodium berghei ANKA early trophozoite stage by parasite LDH assay. It counts as functional, organism-based.
The subject of assay [6] is Plasmodium berghei. Briefly: Antimalarial activity against Plasmodium berghei ANKA infected in C57BL/6 mouse experimental cerebral model assessed as mouse survival rate at 57 mg/kg, ip qd for 5 days. It counts as functional. Put shortly: (§2)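 P. berghei ANKA-infected mice left to develop clinical cerebral signs, then treated once hypothermic (rectal temperature 30–36 °C); parasitemia checked but not a treatment criterion. Read-out is survival, compared by log-rank test; 24 h survival also recorded. […] only the subgroup treated above 32 °C body temperature.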

Assay [7] relates to Plasmodium berghei. The assay can be described thus: Antimalarial activity against Plasmodium berghei ANKA infected in C57BL/6 mouse experimental cerebral model assessed as mouse survival rate at 57 mg/kg, ip qd for 5 days measured after 24 hrs. It counts as functional. Put shortly: as §2
Assay [8] relates to Plasmodium berghei. The assay can be described thus: Antimalarial activity against Plasmodium berghei ANKA infected in C57BL/6 mouse experimental cerebral model with body temperature >32 deg C assessed as mouse survival rate at 57 mg/kg, ip qd for 5 days. It counts as functional. The gist of the method:
as §2

Assay [9] relates to Plasmodium berghei. Briefly: Antimalarial activity against Plasmodium berghei ANKA infected in C57BL/6 mouse experimental cerebral model assessed as mouse survival rate at 25 mg/kg, ip qd for 5 days measured after 24 hrs. It counts as functional. The gist of the method: as §2
Assay [10] deals with Plasmodium berghei. Briefly: Antimalarial activity against Plasmodium berghei ANKA infected in C57BL/6 mouse experimental cerebral model with body temperature >32 deg C assessed as mouse survival rate at 25 mg/kg, ip qd for 5 days. It counts as functional. The gist of the method: as §2
Assay [11] concerns Plasmodium berghei. The assay can be described thus: Antimalarial activity against Plasmodium berghei ANKA infected in C57BL/6 mouse experimental cerebral model assessed as mouse survival rate at 25 mg/kg, ip qd for 5 days. It counts as functional. The gist of the method: as §2

Turning to `C[C@H]1[C@@H](OCCN(C)Cc2no[n+]([O-])c2C#N)O[C@@H]2O[C@@]3(C)CC[C@H]4[C@H](C)CC[C@@H]1[C@@]24OO3`, the EC50 in [1] stood at 250 nM; in assay [4] it was 23 nM. Further, in assay [2], the outcome was Active. For the same molecule, the “inhibition (INH)” value in [3] is listed as 85%. In [5], this molecule registered an IC50 of 18 nM.
In [5], `C[C@H]1[C@H](OC(=O)CCC(=O)O)O[C@@H]2O[C@@]3(C)CC[C@H]4[C@H](C)CC[C@@H]1[C@@]24OO3` [SODIUM ARESUNATE] registered an IC50 of 16 nM.
Regarding `C[C@H]1[C@@H](OC(=O)CCC(=O)OCO/N=[N+](\[O-])N2CCCC2)O[C@@H]2O[C@@]3(C)CC[C@H]4[C@H](C)CC[C@@H]1[C@@]24OO3`, the concentration giving a half-maximal response (EC50) in [1] stood at 140 nM; in assay [4], 3.6 nM. Moreover, the result in assay [2] was Active. Moreover, the “inhibition (INH)” value in assay [3] stood at 95%. In assay [5], this molecule had a half-maximal inhibitory concentration (IC50) of 15 nM.
For `C[C@H]1[C@@H](OCCN(C)Cc2no[n+]([O-])c2S(=O)(=O)c2ccccc2)O[C@@H]2O[C@@]3(C)CC[C@H]4[C@H](C)CC[C@@H]1[C@@]24OO3` the same measures were 30000 nM, 410 nM, “Active”, 95% and 14 nM.
In the case of `C[C@H]1[C@@H](OCCN(C)Cc2no[n+]([O-])c2C(N)=O)O[C@@H]2O[C@@]3(C)CC[C@H]4[C@H](C)CC[C@@H]1[C@@]24OO3`, the Activity is 51.6% in assay [6], 77% in assay [7], 63.6% in assay [8] and “Dose-dependent effect” in [4]. Further, the figures for the EC50 in assay [1] and in assay [4] were 12000 nM and 1400 nM, respectively. Moreover, in assay [2], the outcome was Active. The “inhibition (INH)” value in assay [3] is recorded as 95%. In assay [5], 16 nM corresponded to half-maximal inhibition (IC50).
On to `CO[C@H]1O[C@@H]2O[C@@]3(C)CC[C@H]4[C@H](C)CC[C@@H]([C@H]1C)[C@@]24OO3` [ARTEMETHER], for which the Activity was found to be 48% in [9], 33.3% in assay [10] and 27.5% in [11]. This molecule also returned an IC50 in assay [5] of 3 nM.
